Experimental data reported in ChEMBL document CHEMBL3580529, “Limonoids with Anti-HIV Activity from Cipadessa cinerascens” (J Nat Prod, 2015).

How the values were obtained:
[1] = test system: Human immunodeficiency virus 1; assay: Antiviral activity against HIV1 NL4-3 infected in human MT4 cells assessed as inhibition of virus-induced cytopathic effect incubated for 3 to 4 days by MTT assay; type: functional, organism-based; details: Human immunodeficiency virus 1, NL4-3, MT4
Outline: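 MT-4 cells seeded with serial compound dilutions, then infected with HIV-1 NL4-3 at final MOI 0.03; 37 °C, 5% CO2, humidified, 3 or 4 days. MTT (5 mg/mL in PBS) added for 3 h, cells lysed in 10% Triton X-100/acidified 2-propanol, absorbance 570 nm. EC50 = concentration giving 50% protection against HIV-induced cytopathic effect.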

[2] = Selectivity index, ratio of CC50 against human MT4 cells to EC50 for HIV1 NL4-3 infected in human MT4 cells; type: toxicity, cell-based; details: MT4 cells (CC50) and HIV1 NL4-3 infected MT4 cells (EC50)
Outline: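 SI calculated as CC50 (MT-4 cytotoxicity, MTT read-out) divided by EC50 (protection of MT-4 cells from HIV-1 NL4-3 cytopathic effect, MOI 0.03), both from parallel 3–4 day assays at 37 °C.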

[3] = Cytotoxicity against human MT4 cells assessed as reduction in cell viability incubated for 3 to 4 days by MTT assay; type: cell-based
Outline: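 Serially diluted compounds on MT-4 cells, 37 °C, 5% CO2, humidified, 3 or 4 days; viability by MTT (5 mg/mL in PBS, 3 h), formazan solubilized with 10% Triton X-100 in acidified 2-propanol, read at 570 nm. CC50 = concentration killing 50% of MT-4 cells.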

SMILES | EC50 [1] | selectivity ratio [2] | CC50 [3]
C=C1[C@H]2C(=O)[C@@]3(C)[C@@H](O[C@@]14CC(=O)O[C@@H](c1ccoc1)[C@]4(C)[C@H]2O)[C@@H](OC(C)=O)[C@@H](OC(C)=O)C(C)(C)[C@@H]3CC(=O)OC | > 100 µM |  | 
C=C1[C@H]2C(=O)[C@@]3(C)[C@@H](O[C@@]14CC(=O)O[C@@H](c1ccoc1)[C@]4(C)[C@H]2O)[C@@H](O)[C@@H](OC(C)=O)C(C)(C)[C@@H]3CC(=O)OC | 5.5 µM | > 7.2 | > 40 µM
C=C1[C@H]2C(=O)[C@@]3(C)[C@@H](O[C@@]14CC(=O)O[C@@H](c1ccoc1)[C@]4(C)[C@H]2OC(C)=O)[C@@H](O)[C@@H](OC(C)=O)C(C)(C)[C@@H]3CC(=O)OC | > 100 µM |  | 
C=C1[C@@H]2C[C@@]3(C)[C@H](c4ccoc4)OC(=O)C[C@]13O[C@H]1C[C@@H](O)C(C)(C)[C@H](CC(=O)OC)[C@@]1(C)C2=O | > 100 µM |  | 
C=C1[C@@H]2C[C@@]3(C)[C@H](C4=C[C@@H](O)OC4=O)OC(=O)C[C@]13O[C@H]1C[C@@H](OC(C)=O)C(C)(C)[C@H](CC(=O)OC)[C@@]1(C)C2=O | > 100 µM |  | 
C=C1[C@H]2C(=O)[C@@]3(C)[C@@H](O[C@@]14CC(=O)O[C@@H](C1=C[C@@H](O)OC1=O)[C@]4(C)[C@H]2OC(C)=O)[C@@H](OC(C)=O)[C@@H](OC(C)=O)C(C)(C)[C@@H]3CC(=O)OC | > 100 µM |  | 
C=C1[C@H]2C(=O)[C@@]3(C)[C@@H](O[C@@]14CC(=O)O[C@@H](C1=C[C@@H](O)OC1=O)[C@]4(C)[C@H]2OC(C)=O)[C@@H](OC(C)=O)CC(C)(C)[C@@H]3CC(=O)OC | > 100 µM |  | 
COC(=O)C[C@H]1C(C)(C)[C@H](OC(C)=O)[C@H](OC(C)=O)[C@@H]2O[C@]34CC(=O)O[C@@H](c5ccoc5)[C@]3(C)[C@@H](O)[C@@H](C(=O)[C@@H]4C)[C@@]21C | > 100 µM |  | 
COC(=O)C[C@H]1C(C)(C)[C@H](OC(C)=O)C[C@@H]2O[C@]34CC(=O)O[C@@H](c5ccoc5)[C@]3(C)[C@@H](O)[C@@H](C(=O)[C@@H]4C)[C@@]21C | > 100 µM |  | 
COC(=O)C[C@H]1C(C)(C)[C@H](OC(C)=O)[C@H](O)[C@@H]2O[C@]34CC(=O)O[C@@H](c5ccoc5)[C@]3(C)[C@@H](O)[C@@H](C(=O)[C@@H]4C)[C@@]21C | > 100 µM |  | 
COC(=O)C[C@H]1C(C)(C)[C@H](OC(C)=O)[C@H](OC(C)=O)[C@@H]2O[C@]34CC(=O)O[C@@H](c5ccoc5)[C@]3(C)[C@@H](O)[C@@H](C(=O)[C@]4(C)O)[C@@]21C | > 100 µM |  | 
COC(=O)C[C@H]1C(C)(C)[C@H](OC(C)=O)[C@H](OC(C)=O)[C@@H]2O[C@]34CC(=O)O[C@@H](c5ccoc5)[C@]3(C)[C@@H](O)[C@@H](C(=O)[C@@]4(C)O)[C@@]21C | > 100 µM |  | 
COC(=O)C[C@H]1C(C)(C)[C@H](OC(C)=O)[C@H](O)[C@@H]2OC3=C(C)C4=CC(=O)O[C@@H](c5ccoc5)[C@]4(C)[C@@H](O)[C@@H]3[C@@]21C | > 100 µM |  | 
COC(=O)C[C@H]1C(C)(C)[C@H](O)[C@H](O)[C@@H]2OC3=C(C)C4=CC(=O)O[C@@H](c5ccoc5)[C@]4(C)[C@@H](O)[C@@H]3[C@@]21C | > 100 µM |  | 
COC(=O)C[C@H]1C(C)(C)[C@H](O)[C@H](O)[C@@H]2OC3=C(C)C4=CC(=O)O[C@@H](c5ccoc5)[C@]4(C)C[C@@H]3[C@@]21C | > 100 µM |  | 
CCC(C)C(O)C(=O)O[C@H]1[C@H](OC=O)[C@H]([C@@]2(C)[C@@H](OC(C)=O)CC(=O)O[C@](C)(COC(C)=O)[C@@H]2CC(=O)OC)C(COC)=C2[C@H](O)C[C@@H](c3ccoc3)[C@@]21C (some centres not stated) | 6.1 µM | > 6.5 | > 40 µM
Cc1ccnc2c1NC(=O)c1cccnc1N2C1CC1 [NEVIRAPINE] | 0.1 µM | > 833 | 
